Compound activity as filed in PubChem BioAssay.
Sampled rows, rich in hits. Any-hit rate of the full collection: about 2.6%.
PRMT1 inh: PRMT1 methyltransferase inhibitors, primary screen, biochemical, fluorescence polarization | Protein arginine N-methyltransferase 1 (Homo sapiens), Q99873 | recombinant PRMT1, activity-based probe fluorescence polarization | inhibition, % at 2.79 µM | 370,000 compounds, 1.3% hits | AID 652257, 2013;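 active = inhibition above about 21% made by adding two undisclosed values, limit read from the data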
ABHD4 inh: ABHD4 inhibitors, primary screen, biochemical, fluorescence polarization, mouse; inhibition, % at 8.92 µM; 370,000 compounds, 0.54% hits; (Lyso)-N-acylphosphatidylethanolamine lipase (Mus musculus), Q8VD66; purified mABHD4, FP-Rh probe fluorescence polarization;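 active = inhibition exceeding the mean over every tested compound plus 3 SD, cut at about 30% in these data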
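Material: mouse ABHD4 enzyme, wild type; Benchmarks: S159A mutant high control, sample median low control; Buffer or medium: HEPES pH 7.0, NaCl, Pluronic buffer; Signal: fluorescence polarization; Read-out: percent inhibition of probe binding, normalized to plate controls; Timing: pre-incubation 45 min, probe exposure 60 min, at 25 °C; Dosing: 8.92 µM, single dose.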
TCR-CD3 inh: inhibitors of human TCR-CD3 interaction, primary screen, biochemical, fluorescence, TAMRA-labeled TCR probe; T-cell receptor (TCR); 360,000 compounds, 0.37% hits; inhibition, % at 9.4 µM; in the data active = inhibition above about 19%;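 also: recombinant mutant TCR 2C K166C tagged with TAMRA read by polarization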
SIAE inh: human SIAE inhibitors, primary screen, biochemical, fluorescence polarization, FP-Rh probe, 1536-well HTS; 370,000 compounds, 0.69% hits; SIAE FP-Rh probe binding; inhibition, % at 9.66 µM; Sialate O-acetylesterase (Homo sapiens), Q9HAT2; AID 1053197, 2014;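 active = inhibition above a cutoff: mean of compounds within the control limits plus 3 SD of those, cut at about 17% in these data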
HTRA1 inhibitor: HTRA1 serine protease inhibitors, primary screen, biochemical, fluorescence polarization, HTS | 340,000 compounds, 0.5% hits | AID 504803, 2011 | recombinant HTRA1, FP-rhodamine activity-based probe | Q92743 | inhibition, % at 5.96 µM; in the data active = inhibition above about 36%
Target sequence (Q92743 whole entry, looked up): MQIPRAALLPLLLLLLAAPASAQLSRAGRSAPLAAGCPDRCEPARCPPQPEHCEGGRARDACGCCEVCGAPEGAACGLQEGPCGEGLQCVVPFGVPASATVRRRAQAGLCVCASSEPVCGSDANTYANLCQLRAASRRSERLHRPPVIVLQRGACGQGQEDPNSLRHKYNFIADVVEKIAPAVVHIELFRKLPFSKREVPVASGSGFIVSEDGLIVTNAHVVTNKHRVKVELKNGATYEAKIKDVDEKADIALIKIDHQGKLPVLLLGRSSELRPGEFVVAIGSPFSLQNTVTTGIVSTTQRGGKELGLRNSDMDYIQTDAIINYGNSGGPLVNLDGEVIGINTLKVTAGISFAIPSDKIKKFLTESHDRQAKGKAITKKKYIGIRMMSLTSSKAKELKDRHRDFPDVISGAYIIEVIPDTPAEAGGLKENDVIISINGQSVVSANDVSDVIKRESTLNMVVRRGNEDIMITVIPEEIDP
PRMT1 inh conf: PRMT1 methyltransferase inhibitors, confirmation, biochemical, fluorescence polarization, triplicate | shares compounds with PRMT1 inh | recombinant His-PRMT1, activity-based probe fluorescence polarization | inhibition, % at 2.79 µM | 3,300 compounds, 42% hits;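 active = mean inhibition across replicates above the hit cutoff derived for the earlier primary screen, cut at about 22% in these data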
Hits are given with their value.

Results for Cc1cc(Oc2cccnc2)ccc1NC(=O)Cc1cn(C)c2ccccc12 ?
PRMT1 inh: inactive; ABHD4 inh: inactive; TCR-CD3 inh: inactive; SIAE inh: inactive

What do the screens show for `CCN(Cc1ccccc1)C(=O)Nc1c(Cl)cccc1Cl`?
PRMT1 inh: inactive; ABHD4 inh: inactive; TCR-CD3 inh: inactive; SIAE inh: inactive

What do the screens show for `Cc1ccc(SCC(=O)N=C2NC(=O)CS2)cc1`?
PRMT1 inh: 52.2; ABHD4 inh: inactive; TCR-CD3 inh: inactive; SIAE inh: inactive; HTRA1 inhibitor: inactive; PRMT1 inh conf: inactive

How did Cc1ccc(CNC(=O)C2CCN(S(=O)(=O)c3cccs3)CC2)o1 do in these assays?
PRMT1 inh: 29; ABHD4 inh: inactive; TCR-CD3 inh: inactive; SIAE inh: inactive; HTRA1 inhibitor: inactive; PRMT1 inh conf: inactive

How did COc1cc2c(cc1OC)CN(C(=O)c1cc(S(=O)(=O)N3CCOCC3)ccc1C)CC2 do in these assays?
PRMT1 inh: inactive; ABHD4 inh: inactive; TCR-CD3 inh: inactive; SIAE inh: inactive; HTRA1 inhibitor: inactive

How did Cc1nnc(NC(=O)CSc2nnc3c(n2)[nH]c2ccc(Br)cc23)s1 do in these assays?
PRMT1 inh: inactive; ABHD4 inh: inactive; TCR-CD3 inh: inactive; SIAE inh: inactive; HTRA1 inhibitor: inactive

Results for N#Cc1ccccc1NC(=O)CSC1=Nc2ccccc2C2CC=NN12 (stereo unspecified) ?
PRMT1 inh: 25; ABHD4 inh: inactive; TCR-CD3 inh: inactive; SIAE inh: inactive; HTRA1 inhibitor: inactive; PRMT1 inh conf: 56

How did O=C(NCc1ccc(F)cc1)C1(S(=O)(=O)c2ccc(Cl)cc2)CC1 do in these assays?
PRMT1 inh: inactive; ABHD4 inh: inactive; TCR-CD3 inh: inactive; SIAE inh: inactive; HTRA1 inhibitor: inactive

What do the screens show for `COc1ccc(Br)cc1/C=N/N1C(=O)CSC1=S`?
PRMT1 inh: inactive; ABHD4 inh: inactive; TCR-CD3 inh: inactive; SIAE inh: inactive; HTRA1 inhibitor: inactive

How did COc1ccc(CNS(=O)(=O)c2cc(Br)ccc2Br)c(OC)c1 do in these assays?
PRMT1 inh: inactive; ABHD4 inh: inactive; TCR-CD3 inh: inactive; SIAE inh: inactive

Results for COc1cc(C(=O)Nc2scc(-c3ccccc3)c2C(=O)O)cc(OC)c1OC ?
PRMT1 inh: inactive; ABHD4 inh: inactive; TCR-CD3 inh: inactive; SIAE inh: inactive; HTRA1 inhibitor: inactive

How did S=C(c1ccc(Br)cc1)N1CCN(Cc2ccccc2)CC1 do in these assays?
PRMT1 inh: 63.7; ABHD4 inh: inactive; TCR-CD3 inh: inactive; SIAE inh: inactive; HTRA1 inhibitor: inactive; PRMT1 inh conf: 76.5

What do the screens show for `COCc1cc(N2CCNC[C@H]2C)ccc1N1CCN(Cc2ccccc2)[C@H](C)C1`?
PRMT1 inh: inactive; ABHD4 inh: inactive; TCR-CD3 inh: inactive; SIAE inh: inactive

What do the screens show for `Cn1ncc2c(=S)nc(Cl)[nH]c21`?
PRMT1 inh: 31; ABHD4 inh: inactive; TCR-CD3 inh: inactive; SIAE inh: inactive; HTRA1 inhibitor: inactive; PRMT1 inh conf: inactive

How did Cc1ccc(Cn2c(=O)n(Cc3ccc(C(=O)NCC4COC4)cc3)c(=O)c3ccccc32)cc1 do in these assays?
PRMT1 inh: inactive; ABHD4 inh: inactive; SIAE inh: inactive

Results for S=C(NCc1ccco1)NCc1ccco1 ?
PRMT1 inh: 27; ABHD4 inh: inactive; TCR-CD3 inh: inactive; SIAE inh: inactive; HTRA1 inhibitor: inactive; PRMT1 inh conf: inactive

What do the screens show for `COC(=O)Nc1ccc(SCC(=O)c2ccccc2)cc1`?
PRMT1 inh: 25.8; ABHD4 inh: inactive; TCR-CD3 inh: inactive; SIAE inh: inactive; HTRA1 inhibitor: inactive; PRMT1 inh conf: inactive

How did O=C(CSC1=Nc2ccccc2C2CC=NN12)Nc1ccc2c(c1)OCO2 (stereo unspecified) do in these assays?
PRMT1 inh: 41; ABHD4 inh: inactive; TCR-CD3 inh: inactive; SIAE inh: inactive; HTRA1 inhibitor: inactive; PRMT1 inh conf: 28

How did COc1ccc(C(=O)Nc2ccc(N3CCOCC3)cc2)cc1S(=O)(=O)N1CCCC1 do in these assays?
PRMT1 inh: inactive; ABHD4 inh: inactive; TCR-CD3 inh: inactive; SIAE inh: inactive; HTRA1 inhibitor: inactive

What do the screens show for `CCOc1cc(/C=C/C(=O)OCC(=O)NCC2CCCO2)cc(Cl)c1OC` (stereo unspecified)?
PRMT1 inh: inactive; ABHD4 inh: inactive; TCR-CD3 inh: inactive; SIAE inh: inactive; HTRA1 inhibitor: inactive

What do the screens show for `Cc1ccc(O)c(NC(=S)NC(=O)/C=C/c2ccco2)c1`?
PRMT1 inh: inactive; ABHD4 inh: inactive; TCR-CD3 inh: inactive; SIAE inh: inactive; HTRA1 inhibitor: inactive

Results for Cc1ccc(-c2nn(-c3ccccc3)cc2/C=C/C(=O)O)o1 ?
PRMT1 inh: 30.6; ABHD4 inh: inactive; TCR-CD3 inh: inactive; SIAE inh: inactive; HTRA1 inhibitor: inactive; PRMT1 inh conf: inactive

What do the screens show for `C=C(C)c1cccc(C(C)(C)NC(=O)Nc2ccc(OC)nc2)c1`?
PRMT1 inh: 25; ABHD4 inh: inactive; TCR-CD3 inh: inactive; SIAE inh: inactive; HTRA1 inhibitor: inactive; PRMT1 inh conf: inactive

What do the screens show for `NS(=O)(=O)c1cccc(NC(=O)CSc2nc3ccccc3c(=O)n2Cc2ccco2)c1`?
PRMT1 inh: 79.9; ABHD4 inh: inactive; TCR-CD3 inh: inactive; SIAE inh: inactive; HTRA1 inhibitor: inactive; PRMT1 inh conf: inactive

How did Cc1cc(C)cc(NC(=O)c2ccc([N+](=O)[O-])o2)c1 do in these assays?
PRMT1 inh: inactive; ABHD4 inh: inactive; TCR-CD3 inh: inactive; SIAE inh: inactive

What do the screens show for `CC(C)(C)OC1NS(=O)(=O)OCC1NCOC(Cl)(Cl)Cl` (stereo unspecified)?
PRMT1 inh: inactive; ABHD4 inh: inactive; TCR-CD3 inh: inactive; SIAE inh: inactive; HTRA1 inhibitor: inactive

What do the screens show for `C[C@H](NC(=O)[C@@H]1Cc2ccccc2CN1)C(=O)Nc1ccc2c(c1)OCO2`?
PRMT1 inh: inactive; ABHD4 inh: inactive; TCR-CD3 inh: inactive; SIAE inh: inactive; HTRA1 inhibitor: inactive

What do the screens show for `CCN(CC)S(=O)(=O)c1ccc(N2CC(C(=O)NCCc3c[nH]c4ccccc34)CC2=O)cc1` (stereo unspecified)?
PRMT1 inh: inactive; ABHD4 inh: inactive; TCR-CD3 inh: inactive; SIAE inh: inactive; HTRA1 inhibitor: inactive

What do the screens show for `COC(=O)c1ccc2nc(-c3ccco3)c(Cc3ccccc3C(F)(F)F)n2c1`?
PRMT1 inh: 33.8; ABHD4 inh: inactive; TCR-CD3 inh: inactive; SIAE inh: inactive; PRMT1 inh conf: inactive

How did N#CC1=C(N)NC(=S)C(C(N)=O)C1c1ccc(Cl)cc1Cl (stereo unspecified) do in these assays?
PRMT1 inh: 72.5; ABHD4 inh: inactive; TCR-CD3 inh: inactive; SIAE inh: inactive; HTRA1 inhibitor: inactive; PRMT1 inh conf: 34.3
